# Laboratory results from ChEMBL document CHEMBL1141078, “Discovery of potent, nonsystemic apical sodium-codependent bile acid transporter inhibitors (Part 1)” (J Med Chem, 2005).
# Legend:
# [1] = molecular target: T1, Ileal sodium/bile acid cotransporter (Homo sapiens, UniProt Q12908); test: In vitro inhibition of ASBT mediated uptake of [14C]taurocholate (5 uM) in Baby hamster cells expressing human IBAT; type: cell-based
# T1 sequence (Q12908 whole entry): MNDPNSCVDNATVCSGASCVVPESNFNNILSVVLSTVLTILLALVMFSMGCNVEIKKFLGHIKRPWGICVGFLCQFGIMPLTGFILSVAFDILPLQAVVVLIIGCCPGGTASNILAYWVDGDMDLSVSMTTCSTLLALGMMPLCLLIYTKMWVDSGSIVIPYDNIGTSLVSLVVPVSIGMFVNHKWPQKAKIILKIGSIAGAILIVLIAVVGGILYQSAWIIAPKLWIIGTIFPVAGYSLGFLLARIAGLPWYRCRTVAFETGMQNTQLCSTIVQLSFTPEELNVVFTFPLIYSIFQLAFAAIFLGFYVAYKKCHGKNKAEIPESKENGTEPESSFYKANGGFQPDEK
# How it was run: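 BHK cells stably transfected with human IBAT cDNA (H14) were seeded 24–72 h before assay at cell densities adjusted to that interval. Cells were washed, then incubated for 2 h at 37 °C in DMEM (4.5 g/L glucose, 0.2% fatty-acid-free BSA) with test compound and [14C]taurocholate. Wells were washed with cold PBS containing BSA and then with PBS alone. Cell-associated radioactivity was measured by scintillation counting, and IC50 values were derived.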
# [2] = molecular target: T1, Ileal sodium/bile acid cotransporter; test: Effect on fecal bile acid in cholesterol-fed hamster; control is at 8.0; type: functional, Feces
# [3] = molecular target: T1, Ileal sodium/bile acid cotransporter; test: Effect on serum total cholesterol in cholesterol-fed hamster; control is at 135; type: functional
# [4] = molecular target: T1, Ileal sodium/bile acid cotransporter; test: Effect on 24 hr fecal weight in cholesterol-fed hamster; control is at 2.1; type: functional, Feces
# [5] = molecular target: T1, Ileal sodium/bile acid cotransporter; test: Effect on 24 hr fecal weight in cholesterol-fed hamster; control is at 2.3; type: functional, Feces
# [6] = molecular target: T1, Ileal sodium/bile acid cotransporter; test: Effect on serum total cholesterol in cholesterol-fed hamster; control is at 143; type: functional
# [7] = molecular target: T1, Ileal sodium/bile acid cotransporter; test: Effect on fecal bile acids in cholesterol-fed hamster; control is at 6.2; type: functional, Feces
# [8] = molecular target: T1, Ileal sodium/bile acid cotransporter; test: Effect on serum total cholesterol in cholesterol-fed hamster; control is at 195; type: functional
# [9] = molecular target: T1, Ileal sodium/bile acid cotransporter; test: Effect on 24 hr fecal weight in cholesterol-fed hamster; control is at 3.5; type: functional, Feces
# [10] = molecular target: T1, Ileal sodium/bile acid cotransporter; test: Effect on fecal bile acid in cholesterol-fed hamster; control is at 8.7; type: functional, Feces
# [11] = molecular target: T1, Ileal sodium/bile acid cotransporter; test: Effect on fecal bile acid in cholesterol-fed hamster; control is at 6.1; type: functional, Feces
# [12] = molecular target: T1, Ileal sodium/bile acid cotransporter; test: Effect on 24 hr fecal weight in cholesterol-fed hamster; control is at 1.7; type: functional, Feces
# [13] = molecular target: T1, Ileal sodium/bile acid cotransporter; test: Effect on serum total cholesterol in cholesterol-fed hamster; control is at 129; type: functional
IC50 [1],SMILES,other results
16000 nM,C=CCCCCCCCCOc1ccc2c(c1)S(=O)(=O)C[C@@](CC)(CCCC)[C@H](O)[C@@H]2c1ccccc1,–
400 nM,CCCC[C@]1(CC)CS(=O)(=O)c2ccc(NC(=O)OCc3ccccc3)cc2[C@@H](c2ccccc2)[C@H]1O,–
4800 nM,CCCC[C@]1(CC)CS(=O)(=O)c2ccccc2[C@@H](c2ccccc2)[C@@H]1O (racemic),–
260 nM,CCCC[C@]1(CC)CS(=O)(=O)c2ccc(NO)cc2[C@@H](c2ccccc2)[C@H]1O,–
55 nM,CCCC[C@]1(CC)CS(=O)(=O)c2ccc(OC)cc2[C@@H](c2ccccc2)[C@H]1O,–
–,CCCC[C@]1(CC)CS(=O)(=O)c2ccccc2[C@H](c2ccccc2)[C@H]1O (racemic),Inhibition [1]: 37%
13 nM,CCCCC1(CCCC)CS(=O)(=O)c2ccc(N(C)C)cc2[C@@H](c2ccccc2)[C@H]1O,–
19 nM,CCCC[C@]1(CC)CS(=O)(=O)c2ccc(SC)cc2[C@@H](c2ccc(F)cc2)[C@H]1O,–
90 nM,CCCC[C@]1(CC)CS(=O)(=O)c2ccc(NC(C)=O)cc2[C@@H](c2ccccc2)[C@H]1O,–
318 nM,CCCCCC1(CCCCC)CS(=O)(=O)c2ccc(C)cc2[C@@H](c2ccc(F)cc2)[C@H]1O,–
59 nM,CCCC[C@]1(CC)CS(=O)(=O)c2ccc(N3CCCC3)cc2[C@@H](c2ccc(F)cc2)[C@H]1O,–
1670 nM,CCCCCCNc1ccc2c(c1)[C@@H](c1ccccc1)[C@@H](O)[C@](CC)(CCCC)CS2(=O)=O,–
10 nM,CCCCC1(CCCC)CS(=O)(=O)c2ccc(N(C)C)cc2[C@@H](c2ccc(F)cc2)[C@H]1O,–
600 nM,CCCC[C@]1(CC)CS(=O)(=O)c2ccc(NS(C)(=O)=O)cc2[C@@H](c2ccccc2)[C@H]1O,–
180 nM,CCCCC1(CCCC)CS(=O)(=O)c2c(cccc2N(C)C)[C@@H](c2ccc(F)cc2)[C@H]1O,–
2 nM,CCCCC1(CCCC)CS(=O)(=O)c2c(OC)cc(N(C)C)cc2[C@@H](c2ccc(OC)cc2)[C@H]1O,–

IC50 [1],SMILES,other results
70 nM,CCCC[C@]1(CC)CS(=O)(=O)c2ccc(Br)cc2[C@@H](c2cccc(OC)c2)[C@H]1O,–
300 nM,CCCCCC(=O)Nc1ccc2c(c1)[C@@H](c1ccccc1)[C@@H](O)[C@](CC)(CCCC)CS2(=O)=O,–
550 nM,CCCCC1(CCCC)CS(=O)(=O)c2ccc(Br)cc2[C@@H](c2ccccc2Br)[C@H]1O,–
280 nM,CCCC[C@]1(CC)CS(=O)(=O)c2ccccc2[C@@H](c2ccccc2)[C@H]1O (racemic),–
180 nM,CCCCC1(CCCC)CS(=O)(=O)c2c(F)cccc2[C@@H](c2ccc(F)cc2)[C@H]1O,–
180 nM,CCCC[C@]1(CC)CS(=O)(=O)c2ccc(-c3ccccc3)cc2[C@@H](c2cccc(OC)c2)[C@H]1O,–
2670 nM,CCCC[C@]1(CC)CS(=O)(=O)c2ccc(N(O)C(=O)OC(C)(C)C)cc2[C@@H](c2ccccc2)[C@H]1O,–
> 50000 nM,CC1(C)CS(=O)(=O)c2ccc(N)cc2[C@@H](c2ccccc2)[C@H]1O,–
21 nM,CCCC[C@]1(CC)CS(=O)(=O)c2ccc(C)cc2[C@@H](c2ccc(F)cc2)[C@H]1O,–
7 nM,CCCCC1(CCCC)CS(=O)(=O)c2ccc(N(C)C)cc2[C@@H](c2ccc(OC)cc2)[C@H]1O,–
120 nM,CCCCC1(CCCC)CS(=O)(=O)c2cc(N(C)C)ccc2[C@@H](c2ccccc2)[C@H]1O,–
190 nM,CCCCC1(CCCC)CS(=O)(=O)c2cc(OC)ccc2[C@@H](c2ccccc2)[C@H]1O,–
46 nM,CCCCC1(CCCC)CS(=O)(=O)c2ccc(C)cc2[C@@H](c2ccc(F)cc2)[C@H]1O,–
210 nM,CCCCC1(CCCC)CS(=O)(=O)c2ccc([N+](C)(C)C)cc2[C@@H](c2ccccc2)[C@H]1O,–
50 nM,CCCCC1(CCCC)CS(=O)(=O)c2ccc(OC)cc2[C@@H](c2ccc(F)cc2)[C@H]1O,–

SMILES,IC50 [1],other results
CCCC[C@]1(CC)CS(=O)(=O)c2ccc(N(C)C)cc2[C@@H](c2ccccc2)[C@H]1O,5 nM,FBA [2]: 13.7 ((mmol/day)/100g); Total cholesterol [3]: 97 mg/dL; Fecal weight [4]: 2.1 g
CCCC[C@]1(CC)CS(=O)(=O)c2cc(OC)ccc2[C@@H](c2ccccc2)[C@H]1O,120 nM,Fecal weight [5]: 2.4 g; Total cholesterol [6]: 126 mg/dL; FBA [7]: 11.9 ((mmol/day)/100g)
CCCCC1(CCCC)CS(=O)(=O)c2ccc(N(C)C)cc2[C@@H](c2ccc(OCCOCCOCC[N+](CC)(CC)CC)cc2)[C@H]1O.[Br-],3 nM,Total cholesterol [8]: 141 mg/dL; Fecal weight [9]: 3.9 g; FBA [10]: 16.2 ((mmol/day)/100g)
CCCC[C@]1(CC)CS(=O)(=O)c2ccc(N)cc2[C@@H](c2ccccc2)[C@H]1O,68 nM,FBA [11]: 8.8 ((mmol/day)/100g); Fecal weight [12]: 1.6 g; Total cholesterol [13]: 126 mg/dL
